The values that follow come from ChEMBL document CHEMBL1132369, “Synthesis of 1-(2-aminophenyl)isoquinolines and the biological activity of their cis-dichloro platinum(II) complexes” (J Med Chem, 1999).

The subject of experiment [1] is L1210. Briefly: Compound was evaluated for inhibition of DNA synthesis during 48 hours with L1210 murine leukemia cells. It is filed as functional, cell-based, Mus musculus. The essentials:
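Log-phase L1210 cells, cultured and treated as in the growth assay (5 × 10^4 cells/mL, 48 h total exposure; Pt complexes from DMSO, final 0.5%). At 42 h, 0.5 μCi [6-3H]thymidine was added and incubation continued 6 h. Cells were harvested onto glass-fibre filters, washed twice with water, and counted by liquid scintillation. IC50 is for inhibition of thymidine incorporation.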

Experiment [2] concerns L1210. Briefly: Compound was evaluated for growth inhibition during 48 hours with L1210 murine leukemia cells. Format: functional, cell-based, Mus musculus. The essentials: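 L1210 mouse leukemia cells grown in suspension in DMEM with 10% FCS, 2 mM glutamine, streptomycin and penicillin, at 37 °C in 5% CO2. Log-phase cells at 5 × 10^4 cells/mL were exposed to a range of concentrations for 48 h. Pt complexes came from DMSO stocks, pre-held 30 min at 40 °C, final DMSO 0.5%; ligand hydrochlorides were given in water. Cells were counted by haemocytometer, inhibition taken as % of untreated control, and IC50 interpolated from a log-linear plot. At least two independent duplicates were run.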

In the case of “[1-(2-Aminophenyl)-6,7-dimethoxyisoquinoline]dichloroplatinum (II)”, the IC50 (as a rule, the midpoint of a concentration-inhibition curve) was 20 µM with L1210 [1] (l1210) and 9.7 µM in the experiment with L1210 [2] (l1210).

On to `COc1cc2c(cc1OC)C(c1ccccc1N)NCC2` (stereo not drawn), for which the concentration for half-maximal inhibition (IC50) in the experiment with L1210 [1] (Mus musculus, L1210, 48 h) worked out at 90 µM; in the experiment on L1210 [2] (Mus musculus, L1210, 48 h), 141 µM.

Turning to `COc1ccc(N)c(C2NCCc3cc(OC)c(OC)cc32)c1` (stereo not drawn), the IC50 in the experiment with L1210 [1] (Mus musculus, L1210, 48 h) was determined as 100 µM; in the experiment with L1210 [2] (Mus musculus, L1210, 48 h) it was 97 µM.

In the case of “[1-(2-Amino-5-methoxyphenyl)-6,7-dimethoxy-1,2,3,4-tetrahydroisoquinoline]dichloroplatinum (II)”, the IC50 in the experiment on L1210 [1] (l1210) was found to be 1.4 µM; in the experiment with L1210 [2] (l1210) it was 0.95 µM.
